# Results published in ChEMBL document CHEMBL3739417, “Synthesis and biological evaluation of novel 4,5-disubstituted 2H-1,2,3-triazoles as cis-constrained analogues of combretastatin A-4” (2015).
# Columns and labels:
# Type in all cases: functional
# SK-MEL-28 = assay: Growth inhibition of human SK-MEL-28 cells after 48 hrs by sulforhodamine B assay; settings: SK-MEL-28, 48 h; for CC50: read-out: LD50 (the source's name)
# Summary of the method: (§1)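 NCI-60 panel screen by SRB assay (Rubinstein method). Percentage growth taken from optical density of SRB colour, read before and 48 hrs after exposure to compound or vehicle control. All analogues first screened at 10^-5 M. Analogues giving 60% growth inhibition at that level in at least eight lines then went to a five-concentration dose-response study.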
# [1] = Growth inhibition of human SF539 cells after 48 hrs by sulforhodamine B assay; settings: SF-539, 48 h; for LC50 (concentration giving 50% cell kill): read-out: LD50
# Summary of the method: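 NCI-60 sulforhodamine B screen. Compounds were first tested at a single dose of 10⁻⁵ M; hits, defined as ≥60% growth inhibition in at least eight lines, went on to a five-concentration dose–response. SRB optical density was read before and 48 h after exposure to compound or vehicle. Percentage growth was calculated from OD.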
# [2] = Growth inhibition of human UACC62 cells after 48 hrs by sulforhodamine B assay; settings: UACC-62, 48 h; for CC50: read-out: LD50 (the source's name); summary of the method: as §1
# [3] = Growth inhibition of human SKOV3 cells after 48 hrs by sulforhodamine B assay; settings: SK-OV-3, 48 h; for LC50 (concentration killing 50% of cells): read-out: LD50; summary of the method: as §1
# M14 = assay: Growth inhibition of human M14 cells after 48 hrs by sulforhodamine B assay; settings: M14, 48 h; for CC50: read-out: LD50 (the source's name); summary of the method: as §1
# [4] = Growth inhibition of human DU145 cells after 48 hrs by sulforhodamine B assay; settings: DU-145, 48 h; for CC50: read-out: LD50 (the source's name); summary of the method: as §1
# [5] = Growth inhibition of human OVCAR4 cells after 48 hrs by sulforhodamine B assay; settings: OVCAR-4, 48 h; for LC50 (concentration killing 50% of cells): read-out: LD50; summary of the method: as §1
# SK-MEL-5 = assay: Growth inhibition of human SK-MEL-5 cells after 48 hrs by sulforhodamine B assay; settings: SK-MEL-5, 48 h; for CC50: read-out: LD50 (the source's name); summary of the method: as §1
# [6] = Growth inhibition of human Hs 578T cells after 48 hrs by sulforhodamine B assay; settings: for CC50: read-out: LD50 (the source's name); summary of the method: as §1
Structure (SMILES),GI50 (SK-MEL-28) [µM],CC50 (SK-MEL-28) [µM],GI50 [1] [µM],LC50 (concentration giving 50% cell kill) [1] [µM],GI50 [2] [µM],CC50 [2] [µM],GI50 [3] [µM],LC50 (concentration killing 50% of cells) [3] [µM],GI50 (M14) [µM],CC50 (M14) [µM],GI50 [4] [µM],CC50 [4] [µM],GI50 [5] [µM],LC50 (concentration killing 50% of cells) [5] [µM],GI50 (SK-MEL-5) [µM],CC50 (SK-MEL-5) [µM],GI50 [6] [µM],CC50 [6] [µM],TGI [1] [µM]
COc1cc(-c2n[nH]nc2-c2ccc3ccccc3n2)cc(OC)c1OC,> 100,> 100,0.02,> 100,0.157,> 100,0.075,> 100,0.022,> 100,0.027,> 100,0.077,> 100,0.013,> 100,,,
COc1cc(-c2n[nH]nc2-c2ccc3c(c2)OCCO3)cc(OC)c1OC,> 100,> 100,< 0.01,> 100,> 100,> 100,< 0.01,> 100,< 0.01,> 100,0.025,> 100,0.034,> 100,< 0.01,> 100,0.668,> 100,
COc1ccc(-c2n[nH]nc2-c2cc(OC)cc(OC)c2)cc1,,,0.014,> 100,< 0.01,> 100,0.046,> 100,< 0.01,> 100,0.045,> 100,,,0.027,> 100,0.041,> 100,
Clc1ccc(-c2n[nH]nc2-c2ccccn2)c(Cl)c1,5.39,> 100,,,3.35,> 100,2.72,> 100,14.3,> 100,1.41,> 100,3.04,> 100,7.89,> 100,11.6,> 100,
COc1cc(-c2n[nH]nc2-c2ccc3c(c2)OCO3)cc(OC)c1OC,0.24,> 100,0.18,> 100,> 100,> 100,0.49,> 100,,,0.35,> 100,0.08,> 100,> 100,> 100,0.44,> 100,
COc1ccc(-c2nn[nH]c2-c2cc(OC)c(OC)c(OC)c2)cc1,,,< 0.01,> 100,,,< 0.01,> 100,< 0.01,> 100,< 0.01,> 100,< 0.01,> 100,< 0.01,> 100,< 0.01,> 100,< 0.01
